Holding throughout (type): functional
A short description of experiment [1]: Antioxidant activity assessed as DPPH radical scavenging activity incubated for 30 mins by UV/visible spectrophotometric analysis. In short, it runs like this:
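Test samples in MeOH at 1.875−120 μg/mL reacted with DPPH in MeOH (negative control DPPH 0.1 mM). Absorbance read at 517 nm; scavenging % computed against the DPPH-only control, correcting for sample absorbance without DPPH. EC50 is the concentration giving 50% scavenging. Independent repeats at least three times, reported as mean ± standard deviation.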

Experiment [2] in a line: Antioxidant activity assessed as hydroxyl radical scavenging activity incubated for 10 mins in presence of salicylic acid. In short, it runs like this:
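Modified Smirnoff method. Equal volumes of sample in MeOH, FeSO4 (6 mM) and ethanolic salicylic acid (6 mM), then H2O2 (6 mM), giving final sample levels of 0.2−1 mg/mL. Held 10 min at room temperature, then read at 510 nm. Scavenging % uses blanks with and without H2O2 against the negative control. EC50 taken at 50% scavenging. Repeated at least three times, mean ± standard deviation.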

Experiment [3] in a line: Antioxidant activity assessed as superoxide anion radical scavenging activity incubated for 20 mins measured every 30 secs for 5 mins in presence of pyrogallol.

By EC50 is commonly meant the midpoint of the concentration-response curve. `COc1c2c(c(O)c3c1[C@H](O)Cc1cc(CC(C)=O)c(C(=O)O)c(O)c1-3)C(=O)c1cccc(O)c1C2=O`: the values for the half-maximal effective concentration (EC50) in experiment [1], in experiment [2] and in experiment [3] were 25 µM, 840 µM and 681 µM, respectively.

In the case of `COc1c2c(c(O)c3c1C(=O)c1c(O)cccc1C3=O)-c1c(cc3c(c1O)C(=O)OC(C)(O)C3)CC2` (centres undefined), the EC50 was 2.9 µM in experiment [1], 619 µM in experiment [2] and 83 µM in experiment [3].

For the molecule `CCC(=O)O[C@@H]1Cc2cc3c(c(O)c2-c2c(O)c4c(c(OC)c21)C(=O)c1c(O)cccc1C4=O)C(=O)O[C@H](C)C3`, the 50% effective concentration (EC50) in experiment [1] is 30 µM; in experiment [2] it was 831 µM; in experiment [3], 754 µM.

Turning to `COc1c2c(c(O)c3c1[C@H](O)Cc1cc4c(c(O)c1-3)C(=O)O[C@H](C)C4)C(=O)c1cccc(O)c1C2=O`, the EC50 in experiment [1] worked out at 21 µM; in experiment [2], 723 µM; in experiment [3], 589 µM.

In the case of `COc1c2c(c(O)c3c1C(=O)c1c(O)cccc1C3=O)-c1c(cc3c(c1O)C(=O)OC(C)(OC)C3)CC2` (centres undefined), the figures for the EC50 in experiment [1], in experiment [2] and in experiment [3] were 2.7 µM, 519 µM and 139 µM, respectively.

As to `COc1c2c(c(O)c3c1[C@H](OC(=O)C(C)C)Cc1cc4c(c(O)c1-3)C(=O)O[C@H](C)C4)C(=O)c1cccc(O)c1C2=O`, the EC50 in experiment [1] was found to be 30 µM; in experiment [2], 804 µM; in experiment [3], 746 µM.

Take `COc1c2c(c(O)c3c1C(=O)c1c(O)cccc1C3=O)-c1c(cc3c(c1O)C(=O)O[C@H](C)C3)CC2`: the figures for the EC50 in experiment [1], in experiment [2] and in experiment [3] were 42 µM, 1530 µM and 1100 µM, respectively.

For the molecule `CC(C)(C)c1cc(O)ccc1O` [E319], the results for the EC50 in experiment [1], in experiment [2] and in experiment [3] were 10 µM, 1920 µM and 482 µM, respectively.

The record behind these values is ChEMBL document CHEMBL4196182, “Hexaricins, Pradimicin-like Polyketides from a Marine Sediment-Derived Streptosporangium sp. and Their Antioxidant Effects” (J Nat Prod, 2018).
